Key:
Mus musculus [1] = assay: Tested in vivo for the analgesic activity by measuring the delay in response to noxious heat stimuli (D'Amour-Smith tail-flick method) in mice upon subcutaneous administration; 7.4-24.4; assay type: functional; settings: sc
In short: (§1)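 Compounds were given as racemic hydrobromide salts. The vehicle, also used as the control in both the tail-flick and the phenylquinone writhing tests, was distilled water with a few drops of Tween 80.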

Mus musculus [2] = assay: Tested in vivo for the analgesic activity by measuring the inhibition of phenyl-p-quinone- induced writhing (PQW) in mice upon subcutaneous administration; 2.1-2.9; assay type: functional; settings: sc; in short: as §1
Mus musculus [3] = assay: Tested in vivo for the analgesic activity by measuring the inhibition of phenyl-p-quinone- induced writhing (PQW) in mice upon subcutaneous administration; 7.2-21.9; assay type: functional; settings: sc; in short: as §1
Opioid receptor = Opioid receptor (Rattus norvegicus, UniProt P33533+P34975+P33535); assay: Tested for In vitro binding constant for Opioid receptors by measuring the inhibition of stereospecific binding of [3H]naloxone in rat brain homogenates; assay type: tissue-based
Mus musculus [4] = assay: Tested in vivo for the analgesic activity by measuring the delay in response to noxious heat stimuli (D'Amour-Smith tail-flick method) in mice upon subcutaneous administration; assay type: functional; settings: sc; in short: as §1
Mus musculus [5] = assay: Tested in vivo for the analgesic activity by measuring the inhibition of phenyl-p-quinone- induced writhing (PQW) in mice upon subcutaneous administration; 3.2-4.4; assay type: functional; settings: sc; in short: as §1
Mus musculus [6] = assay: Tested in vivo for the analgesic activity by measuring the inhibition of phenyl-p-quinone- induced writhing (PQW) in mice upon subcutaneous administration; 2.2-2.7; assay type: functional; settings: sc; in short: as §1
Mus musculus [7] = assay: Tested in vivo for the analgesic activity by measuring the inhibition of phenyl-p-quinone- induced writhing (PQW) in mice upon subcutaneous administration; 2.6-3.4; assay type: functional; settings: sc; in short: as §1
Mus musculus [8] = species on record: Mus musculus; assay: animal or person; settings: sc
Mus musculus [9] = assay: Tested in vivo for the analgesic activity by measuring the inhibition of phenyl-p-quinone- induced writhing (PQW) in mice upon subcutaneous administration; 0.20-0.36; assay type: functional; settings: sc; in short: as §1

Structure (SMILES) | IC50 (Opioid receptor) | ED50 (Mus musculus [4]) | further results
CC(C)=CCN1CC[C@]2(C)c3cc(O)ccc3C[C@H]1[C@H]2C [(+)-PENTAZOCINE] | – | – | ED50 (Mus musculus [1]): 14.6 mg/kg; ED50 (Mus musculus [2]): 2.4 mg/kg
CN1CCC2(c3ccc(O)cc3)CCC1C2 (stereo not drawn) | 7.29 µM | > 25 mg/kg | ED50 (Mus musculus [3]): 10.8 mg/kg
CCCN1CCC2(c3ccc(O)cc3)CCC1C2 (stereo not drawn) | 6.98 µM | > 25 mg/kg | ED50 (Mus musculus [5]): 3.7 mg/kg
Oc1ccc(C23CCC(C2)N(CCc2ccccc2)CC3)cc1 (stereo not drawn) | 0.34 µM | > 25 mg/kg | ED50 (Mus musculus [6]): 2.5 mg/kg
Oc1ccc(C23CCC(C2)N(CC2CC2)CC3)cc1 (stereo not drawn) | 2.78 µM | > 25 mg/kg | ED50 (Mus musculus [7]): 3 mg/kg
CN1CC[C@]23c4c5ccc(O)c4O[C@H]2[C@@H](O)C=C[C@H]3[C@H]1C5 [MORPHINE] | – | – | ED50 (Mus musculus [8]): 0.68 mg/kg
O=C(CCCN1CCC2(c3ccc(O)cc3)CCC1C2)c1ccc(F)cc1 (stereo not drawn) | 0.268 µM | > 25 mg/kg | ED50 (Mus musculus [9]): 0.27 mg/kg
